In ChEMBL document CHEMBL3870302, “Computer-aided identification, synthesis and evaluation of substituted thienopyrimidines as novel inhibitors of HCV replication” (Eur J Med Chem, 2016):

Experiments:
[1] = tested on: Hepatitis C virus; assay: Antiviral activity against Hepatitis C virus genotype 1b infected in human HuH5.2 cells after 72 hrs by luciferase reporter gene assay; format: functional, cell-based, Hepacivirus hominis
Procedure, shortened: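 Huh 5-2 cells with genotype 1b I389luc-ubi-neo/NS3-3'/5.1 subgenomic replicon, seeded 6 500 cells/well in DMEM/10% FCS without Geneticin, overnight 37 °C. Compound (DMSO stock diluted in medium) in 1:5 four-step or 1:2 eight-step series, 72 h. Cells PBS-washed, lysed 5 min, luciferase luminescence read, converted to % untreated control; EC50 from dose-response curve, mean of ≥2 independent experiments.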

[2] = Cytotoxicity against human HuH5.2 cells assessed as reduction in metabolic activity after 72 hrs by MTS assay; format: toxicity, cell-based, Huh-5-2; details: for CC50 at 72 h: HuH5.2 cells
Procedure, shortened: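 Run in parallel with the replicon assay: Huh 5-2 replicon cells, 6 500 cells/well, compound series for 72 h at 37 °C, 5% CO2. Medium then replaced with 5% MTS in phenol red-free medium for 1.5 h. Absorbance at 498 nm expressed as % untreated cells; CC50 from dose-response curve as 50% reduction in metabolic activity, mean of ≥2 experiments.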

[3] = Selectivity index, ratio of CC50 for human HuH5.2 cells to EC50 for hepatitis C virus genotype 1b infected in human HuH5.2 cells; format: toxicity, cell-based; details: for selectivity ratio: HuH5.2 cells, read-out: Ratio CC50/EC50
Procedure, shortened: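 Ratio of CC50 (MTS metabolic read-out, 72 h) to EC50 (replicon luciferase read-out, 72 h), both measured in parallel on Huh 5-2 genotype 1b replicon cells.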

[4] = Inhibition of Hepatitis C virus genotype 1b (con1) full length C-terminal His-tagged NS3 helicase expressed in Escherichia coli Rosette(DE3) assessed as inhibition of 5'-Cy5/3'-IAbRQ-labeled DNA unwinding activity by molecular beacon assay; design: species or system Hepatitis C virus (isolate Con1)
Procedure, shortened: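 Molecular beacon unwinding assay: 25 mM MOPS pH 6.5, 1.25 mM MgCl2, 5% DMSO, 5 µg/ml BSA, 0.01% Tween20, 0.05 mM DTT, 5 nM fluorescent DNA substrate, 12.5 nM NS3h, 1 mM ATP.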

[5] = Hepatitis C virus, genotype 1b, Huh-5-2, 72 h

Compound	EC50 [1, 5] [µM]	EC90 [1, 5] [µM]	CC50 at 72 h [2] [µM]	selectivity ratio [3]	IC50 [4] [µM]	EC50 [1] [µM]	CC50 ([2]; huh-5-2, 72 h, 72 h) [µM]	Ratio CC50/EC50 [3]
CCc1sc2ncnc(N/N=C(/C)c3cc(O)ccc3O)c2c1C	0.803	1.62	> 292	> 364	> 1000			
O=C(NNc1ncnc2sccc12)c1ccccn1	0.314	0.671	138	445	> 1000			
c1ccc2[nH]c(Nc3ncnc4sc5c(c34)CCCC5)nc2c1	55.4	> 104	231	4.2	> 1000			
c1ccc2c(Nc3ncnc4sc5c(c34)CCCC5)cccc2c1	32.4	> 33.5	281	8.7	> 1000			
Oc1ccc(O)c(/C=N/Nc2ncnc3sc4c(c23)CCCC4)c1	1.17	2.92	36.8	31.5	> 1000			
C/C(=N/Nc1ncnc2sc(C)c(C)c12)c1cc(O)ccc1O	1.58	4.65	> 305	> 193	> 1000			
C/C(=N/Nc1ncnc2sccc12)c1cc(O)ccc1O	2.79	4.55	226	81	229			
C/C(=N\Nc1ncnc2sc3c(c12)CCCC3)c1cnccn1	0.355	2.85	57.1	160	> 1000			
O=C(NNc1ncnc2sc3ccccc3c12)c1cc(O)ccc1O	0.681	2.14	46.5	68.3	> 1000			
O=C(NNc1ncnc2sc3c(c12)CCC3)c1ccccn1	0.745	1.94	6.61	8.9	> 1000			
O=C(NNc1ncnc2sc3c(c12)CCCC3)c1cc(O)ccc1O	0.502	0.945	99.9	199	> 1000			
C/C(=N/Nc1ncnc2sc3c(c12)CCC3)c1nc2ccccc2[nH]1	0.802	< 2.24	6.83	8.3	> 1000			
C/C(=N\Nc1ncnc2sc3c(c12)CCCC3)c1nc2ccccc2[nH]1	2.42	7.06	37.3	15.4	> 1000			
C/C(=N\Nc1ncnc2sc3c(c12)CCC3)c1ccccc1O	1.72	4.07	141	82.9	> 1000			
O=C(NNc1ncnc2sc3c(c12)CCC3)c1nc2ccccc2[nH]1	0.594	1.11	7.46	11.6	> 1000			
C/C(=N/Nc1ncnc2sc(Cl)c(C)c12)c1cnccn1	0.058	0.289	3.13	53.9	> 1000			
O=C(NNc1ncnc2sc3c(c12)CCCC3)c1ccccn1	1.47	0.819	7.75	5.27	> 1000			

Compound	EC50 [1, 5] [µM]	EC90 [1, 5] [µM]	CC50 at 72 h [2] [µM]	selectivity ratio [3]	IC50 [4] [µM]	EC50 [1] [µM]	CC50 ([2]; huh-5-2, 72 h, 72 h) [µM]	Ratio CC50/EC50 [3]
C/C(=N\Nc1ncnc2sc3ccccc3c12)c1cc(O)ccc1O	0.475	0.897	21	44.2	> 1000			
Cc1c(Cl)sc2ncnc(NNC(=O)c3ccccc3O)c12	0.159		> 8.96	> 56.1	306			
O=C(NNc1ncnc2sc3c(c12)CCCC3)c1nc2ccccc2[nH]1	0.17	0.679	3.14	18.5	> 1000			
O=C(NNc1ncnc2sc3c(c12)CCCC3)c1cc2ccccc2[nH]1	20.8		74.5	3.6	224			
O=C(NNc1ncnc2sc3c(c12)CCC3)c1cc(O)ccc1O	2.34	3.67	198	84.6	> 1000			
O=C(NNc1ncnc2sccc12)c1cnccn1	0.851	2.28	233	274	> 1000			
O=C(NNc1ncnc2sc3c(c12)CCCC3)c1ccc2ccccc2n1	16.5		40.4	2.4	> 1000			
O=C(NNc1ncnc2sc3c(c12)CCCC3)c1ccccc1O	0.273	0.567	63.6	233	> 1000			
C/C(=N/Nc1ncnc2sc3c(c12)CCC3)c1ccccn1	1.18	1.44	14	11.9	> 1000			
C/C(=N\Nc1ncnc2sc3c(c12)CCCC3)c1ccc2ccccc2n1	< 0.697		7.23	> 10.4	> 1000			
O=C(NNc1ncnc2sc3c(c12)CCCC3)c1cnccn1	1.29	3.75	10.6	8.21	> 1000			
Cc1sc2ncnc(NNC(=O)c3cnccn3)c2c1C	0.0386	0.319	1.67	43.3	> 1000			
C/C(=N\Nc1nc(C)nc2sc3c(c12)CCCC3)c1cnccn1	0.069	0.24	> 3	> 42.7	> 1000			
Cc1nc(NNC(=O)c2ccccc2O)c2c3c(sc2n1)CCCC3	1.26	3.07	25	19.8	> 1000			
C/C(=N\Nc1ncnc2sc3c(c12)CCCC3)c1cc2ccccc2[nH]1	61.2	> 277	26	0.42	> 1000			
C/C(=N/Nc1ncnc2sccc12)c1ccccc1O	4.69	> 10.6	80.5	17.2	> 1000			
C/C(=N\Nc1ncnc2sc3c(c12)CCCC3)c1cc(O)ccc1O (stereo in doubt; form 1)					> 1000	< 1	> 141	> 141
